Experimental data pooled from the literature.
Target: Fibroblast growth factor receptor 2 (FGFR2, Homo sapiens, UniProt P21802)

Compound	observed	mode	technique	tested at	measurement	value
Cc1ccc(NC(=O)c2ccnc(C(F)(F)F)c2)cc1-c1cc(OCCO)nc(N2CCOCC2)c1	binding		competition with immobilised ligand	1 µM	remaining binding	91%
COc1ccc2oc(-c3ccc4nc(N)oc4c3)c/c(=N\c3ccccc3NC(=O)CCN)c2c1	binding			1 µM	remaining binding	95%
CO[C@@H]1[C@H](N(C)C(=O)c2ccccc2)C[C@H]2O[C@]1(C)n1c3ccccc3c3c4c(c5c6ccccc6n2c5c31)C(=O)NC4	enzyme activity	inhibitor		1 µM	inhibition	42%
CCCCC(=O)Nc1ccc(-c2ccc3ncn(CCC)c(=O)c3c2)cn1	binding		competition with immobilised ligand	0.5 µM	remaining binding	86%
C=CC(=O)N1CCC([C@@H]2CCNc3c(C(N)=O)c(-c4ccc(Oc5ccccc5)cc4)nn32)CC1	cell-free assay			1 µM	inhibition	14%
CC(C)S(=O)(=O)c1ccc2nccc(Nc3ccc4sc(C5CCCC5)nc4c3)c2c1	enzyme activity	inhibitor		1 µM	activity vs control	110%
N#Cc1ccc(NC(=O)Nc2ccccc2)cc1	cell-free assay		competition with immobilised ligand	25 µM	remaining binding	100%
CN1CCN(C(=O)c2ccc(NC(=O)Nc3ccc(N(C)c4ccnc(Nc5ccc(CS(C)(=O)=O)cc5)n4)cc3)cc2)CC1	binding		competition with immobilised ligand	1 µM	remaining binding	99%
C1=C/COCc2cc(ccc2OCCN2CCCC2)Nc2nccc(n2)-c2cccc(c2)COC/1	binding			0.1 µM	remaining binding	94%
